From publication PMC7507839 (Investigational new drugs, 2018)
Entries after “also recorded” stand apart in the source; their conditions may differ.

Assays:
[1] = test system: patients with metastatic or locally advanced solid tumors; experiment: Phase I dose escalation: safety, DLT, MTD; type: in vivo
[2] = plasma pharmacokinetics in patients; type: in vivo, human
[3] = test system: metastatic or locally advanced solid tumors; experiment: anti-tumor activity; type: in vivo, human
In short: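 Adults with histologically confirmed metastatic or locally advanced solid tumors lacking standard therapy, ECOG 0–1, received test compound twice daily from 50 mg in escalating cohorts. Cycle 1 was 14 days followed by a 1-week holiday, cycles 2–4 were 14 days, and cycles from 5 on were 28 days. RECIST 1.0 imaging at end of cycle 4, then every two cycles. All patients dosed at least once analysed.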

[4] = test system: c-Met; details: read-out: IC50 towards c-Met; cited from earlier work
[5] = test system: gastric and non-small cell lung cell lines; details: a number of cell lines; most pronounced in gastric and non-small cell lung cell lines; cited from earlier work
[6] = test system: c-Met; details: GTL-16 gastric cancer cells, cited from earlier work
[7] = test system: c-Met; details: A549 non-small cell lung carcinoma cell line; cited from earlier work
[8] = test system: GTL-16 xenograft; details: twice-daily 100 mg/kg orally, cited from earlier work
[9] = test system: tyrosine kinases; details: cited from earlier work
[10] = test system: ovarian cancer cell lines; details: with paclitaxel + carboplatin, multiple ovarian cancer cell lines; cited from earlier work
[11] = test system: non-small cell lung cancer cell lines; details: high c-Met expressing cell lines; cited from earlier work
[12] = test system: medullary thyroid cancer; details: monotherapy; cited from earlier work
[13] = Dose Level 5, 550 mg BID, Fatigue
[14] = Dose Level 6, 750 mg BID, Nausea
[15] = Dose Level 7, 1050 mg BID, Nausea
[16] = Dose Level 7, 1050 mg BID, Vomiting
[17] = Dose Level 8, 1500 mg BID, Elevated ALT
[18] = Dose Level 8, 1500 mg BID, Elevated AST
[19] = Dose Level 8, 1500 mg BID, Elevated Amylase
[20] = Dose Level 8, 1500 mg BID, Hypokalaemia

Cn1cc(-c2cnc3ccc4ccc(CS(=O)(=O)NCc5ccccn5)cc4c(=O)c3c2)cn1 [MK-8033, 1-[3-(1-methyl-1H-pyrazol-4-yl)-5-oxo-5H-benzo[4,5]cyclohepta[1,2-b]pyridin-7-yl] -N-(pyridin-2-ylmethyl)methanesulfonamide]
No. of Subjects with a DLT ([1]; Dose Level 1 (n = 1), 50 mg BID, Total): 0 | No. of Subjects with a DLT ([1]; Dose Level 2 (n = 1), 100 mg BID, Total): 0 | No. of Subjects with a DLT ([1]; Dose Level 3 (n = 3), 200 mg BID, Total): 0 | No. of Subjects with a DLT ([1]; Dose Level 4 (n = 4), 400 mg BID, Total): 0 | No. of Subjects with a DLT ([1]; Dose Level 5 (n = 7), 550 mg BID, Fatigue): 1 | No. of Subjects with a DLT ([1]; Dose Level 5 (n = 7), 550 mg BID, Total): 1 | Number of DLTs Grade 1 [1, 13]: 0 | Number of DLTs Grade 2 [1, 13]: 0 | Number of DLTs Grade 3 [1, 13]: 1 | Number of DLTs Grade 4 [1, 13]: 0 | No. of Subjects with a DLT ([1]; Dose Level 6 (n = 18), 750 mg BID, Nausea): 1 | No. of Subjects with a DLT ([1]; Dose Level 6 (n = 18), 750 mg BID, Total): 1 | Number of DLTs Grade 1 [1, 14]: 0 | Number of DLTs Grade 2 [1, 14]: 1 | Number of DLTs Grade 3 [1, 14]: 0 | Number of DLTs Grade 4 [1, 14]: 0 | No. of Subjects with a DLT ([1]; Dose Level 7 (n = 6), 1050 mg BID, Nausea): 2 | No. of Subjects with a DLT ([1]; Dose Level 7 (n = 6), 1050 mg BID, Total): 2 | No. of Subjects with a DLT ([1]; Dose Level 7 (n = 6), 1050 mg BID, Vomiting): 2 | Number of DLTs Grade 1 [1, 15]: 0 | Number of DLTs Grade 2 [1, 15]: 0 | Number of DLTs Grade 3 [1, 15]: 2 | Number of DLTs Grade 4 [1, 15]: 0 | Number of DLTs Grade 1 [1, 16]: 0 | Number of DLTs Grade 2 [1, 16]: 1 | Number of DLTs Grade 3 [1, 16]: 1 | Number of DLTs Grade 4 [1, 16]: 0 | No. of Subjects with a DLT ([1]; Dose Level 8 (n = 3), 1500 mg BID, Elevated ALT): 1 | No. of Subjects with a DLT ([1]; Dose Level 8 (n = 3), 1500 mg BID, Elevated AST): 1 | No. of Subjects with a DLT ([1]; Dose Level 8 (n = 3), 1500 mg BID, Elevated Amylase): 1 | No. of Subjects with a DLT ([1]; Dose Level 8 (n = 3), 1500 mg BID, Hypokalaemia): 1 | No. of Subjects with a DLT ([1]; Dose Level 8 (n = 3), 1500 mg BID, Total): 2 | Number of DLTs Grade 1 [1, 17]: 0 | Number of DLTs Grade 2 [1, 17]: 0 | Number of DLTs Grade 3 [1, 17]: 1 | Number of DLTs Grade 4 [1, 17]: 0 | Number of DLTs Grade 1 [1, 18]: 0 | Number of DLTs Grade 2 [1, 18]: 0 | Number of DLTs Grade 3 [1, 18]: 1 | Number of DLTs Grade 4 [1, 18]: 0 | Number of DLTs Grade 1 [1, 19]: 0 | Number of DLTs Grade 2 [1, 19]: 0 | Number of DLTs Grade 3 [1, 19]: 1 | Number of DLTs Grade 4 [1, 19]: 0 | Number of DLTs Grade 1 [1, 20]: 0 | Number of DLTs Grade 2 [1, 20]: 0 | Number of DLTs Grade 3 [1, 20]: 0 | Number of DLTs Grade 4 [1, 20]: 1 | No. of Subjects with a DLT ([1]; Part C - (n = 3), 750 mg BID, Total): 0 | patients who died during the study ([1]; determined by investigators to be unrelated to MK-8033): Five | maximum tolerated dose (MTD) ([1]; dose level 6, oral): 750 mg BID | recommended phase II dose (RP2D) ([1]; dose level 6, acute and chronic toxicity, TITE-CRM): 750 mg BID | Alopecia, All Grades, % ([1]; treatment-related, n = 46): 19.6% | Anorexia, All Grades, % ([1]; treatment-related, n = 46): 17.4% | Decreased Hemoglobin, All Grades, % ([1]; treatment-related, n = 46): 6.5% | Decreased Hemoglobin, Grade ≥ 3, % ([1]; treatment-related, n = 46): 2.2% | Diarrhea, All Grades, % ([1]; treatment-related, n = 46): 6.5% | Dysgeusia, All Grades, % ([1]; treatment-related, n = 46): 8.7% | Dyspepsia, All Grades, % ([1]; treatment-related, n = 46): 6.5% | Dyspepsia, Grade ≥ 3, % ([1]; treatment-related, n = 46): 4.3% | Elevated ALT, All Grades, % ([1]; treatment-related, n = 46): 17.4% | Elevated ALT, Grade ≥ 3, % ([1]; treatment-related, n = 46): 2.2% | Elevated AST, All Grades, % ([1]; treatment-related, n = 46): 10.9% | Elevated AST, Grade ≥ 3, % ([1]; treatment-related, n = 46): 2.2% | Elevated Amylase, All Grades, % ([1]; treatment-related, n = 46): 6.5% | Elevated Amylase, Grade ≥ 3, % ([1]; treatment-related, n = 46): 4.3% | Elevated Creatinine, All Grades, % ([1]; treatment-related, n = 46): 13.0% | Elevated Lipase, All Grades, % ([1]; treatment-related, n = 46): 6.5% | Elevated Lipase, Grade ≥ 3, % ([1]; treatment-related, n = 46): 4.3% | Fatigue, All Grades, % ([1]; treatment-related, n = 46): 28.3% | Fatigue, Grade ≥ 3, % ([1]; treatment-related, n = 46): 2.2% | Headache, All Grades, % ([1]; treatment-related, n = 46): 6.5% | Hypokalemia, All Grades, % ([1]; treatment-related, n = 46): 6.5% | Hypokalemia, Grade ≥ 3, % ([1]; treatment-related, n = 46): 2.2% | Lymphopenia, All Grades, % ([1]; treatment-related, n = 46): 8.7% | Lymphopenia, Grade ≥ 3, % ([1]; treatment-related, n = 46): 4.3% | Nausea, All Grades, % ([1]; treatment-related, n = 46): 21.7% | Nausea, Grade ≥ 3, % ([1]; treatment-related, n = 46): 4.3% | Vomiting, All Grades, % ([1]; treatment-related, n = 46): 13.0% | Vomiting, Grade ≥ 3, % ([1]; treatment-related, n = 46): 2.2% | max concentration versus dose ([2]; 50 to 1500 mg BID, dose proportionality not assessable): appears to increase with dose | Day 14/Day 1 geometric mean accumulation ratios for Cmax ([2]; 200 to 1500 mg BID dose range, not conclusive): 1.2 to 4.2 | impact of co-administered omeprazole on steady state Cmax, AUC0–12h and Tmax ([2]; Part C, 770 mg BID with or without 20 mg omeprazole, two patients): no effect; also recorded: does not appear to strongly impact | Tmax ([2]; human, plasma, oral): 1 to 3 h | median progression-free survival (PFS) ([3]; 95% confidence interval 42–115 days): 57 days | PFS rate ([3]; at 6 weeks): 80.4% | PFS rate ([3]; at 12 weeks): 15.2% | patients with stable disease (SD), % ([3]; best response): 18.2% | patients with partial response (PR) ([3]; endometrioid adenocarcinoma): One | patients with best response of progressive disease (PD), % ([3]; human, in vivo): 71.7% | PFS of the responding patient ([3]; patient with endometrioid adenocarcinoma): 846 days | IC50 [4]: 1 nM | IC50 for proliferation [5]: sub-micromolar | autophosphorylation of c-Met in the C-terminal docking site ([6]; constitutively activated c-MET): potently inhibited | downstream signaling events such as ERK1/2 and AKT [6]: inhibited | HGF-induced phosphorylation of c-Met [7]: inhibited | phosphorylation of AKT and ERK1/2 [7]: inhibited | plasma concentrations relative to IC50 for target inhibition ([8]; mice): exceeding the IC50 for target inhibition for 24 h/day | tolerability ([8]; mice): well-tolerated | pathway activation and tumor growth [8]: inhibited | selectivity [9]: target multiple tyrosine kinases | cell growth inhibition in combination with chemotherapy [10]: synergized | radiosensitization [11]: radiosensitized

COc1cc2nccc(Oc3ccc(NC(=O)C4(C(=O)Nc5ccc(F)cc5)CC4)cc3)c2cc1OC [cabozantinib]
IC50 [4]: 1.3 nM | response rate [12]: 49%

O=C1NC(=O)[C@@H](c2cn3c4c(cccc24)CCC3)[C@@H]1c1c[nH]c2ccccc12 [tivantinib, reference compound]
IC50 [4]: 100 nM | selectivity [9]: only binds to c-Met
